Source: PubChem
Rows were chosen to be rich in hits. Some 1.6% of all compounds tested hit in one or more screens of this group.
PfGluPho inh: PfG6PD enzyme inhibitors, primary screen, biochemical, fluorescence intensity, uHTS; 350,000 tested, 0.78% active; AID 504690, 2011; inhibition, % at 20 µM; glucose-6-phosphate dehydrogenase-6-phosphogluconolactonase (Plasmodium falciparum 3D7); PfGluPho enzyme, NADPH resazurin-diaphorase fluorescence;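 active means inhibition reaching at least a set limit at 20 µM in the primary screen, cut at about 59% in these data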;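 further: 0% = DMSO wells with substrate and 100% = DMSO wells lacking glucose-6-phosphate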
PKA-R1A activ: activators of PKA-R1A holoenzyme, primary screen, biochemical, fluorescence polarization, Cy5-IP20, bovine R1A, mouse PKAc. cAMP-dependent protein kinase type I-alpha regulatory subunit (Bos taurus) + …. PKA-R1A dissociation; scaled: DMSO 0%, 113 µM cGMP 100%. activation, % at 11.4 µM. 340,000 tested, 0.083% active;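 active means percent activation above the mean of all tested compounds plus 3 SD, cut at about 19% in these data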;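 further: higher means more PKAc released from R1A so a rise in polarization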
HKDC1 inh: HKDC1 hexokinase inhibitors, primary screen, biochemical, fluorescence, uHTS; Q2TB90; recombinant HKDC1, G6PDH/diaphorase resazurin coupled fluorescence; 340,000 tested, 0.16% active; inhibition, % at 20 µM;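 active means inhibition above about 35% when tested at 20 µM, limit read from the data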;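 further: plate controls were DMSO wells with enzyme for no effect and DMSO wells lacking enzyme for full effect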
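System: Recombinant HKDC1 hexokinase | Amount: HKDC1 at 5 µg/mL | Reagent: Glucose with 1 mM ATP | Doses: Single 20 µM dose | Incubation: Reaction time 90 min, room temperature, protected from light | Signal: Coupled resazurin fluorescence, excitation 525 nm, emission 613 nm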
ATG4B inhibitor: ATG4B protease inhibitors, primary screen, biochemical, fluorescence, uHTS; ATG4B cleavage of LC3-PLA2, NBD-HPC fluorescence, 1 h; 340,000 tested, 0.51% active; inhibition, % at 8.33 µM; Cysteine protease ATG4B (Homo sapiens), Q9Y4P1; AID 504462, 2011; in the data active means inhibition above about 40%
Target sequence (Q9Y4P1 whole entry, looked up): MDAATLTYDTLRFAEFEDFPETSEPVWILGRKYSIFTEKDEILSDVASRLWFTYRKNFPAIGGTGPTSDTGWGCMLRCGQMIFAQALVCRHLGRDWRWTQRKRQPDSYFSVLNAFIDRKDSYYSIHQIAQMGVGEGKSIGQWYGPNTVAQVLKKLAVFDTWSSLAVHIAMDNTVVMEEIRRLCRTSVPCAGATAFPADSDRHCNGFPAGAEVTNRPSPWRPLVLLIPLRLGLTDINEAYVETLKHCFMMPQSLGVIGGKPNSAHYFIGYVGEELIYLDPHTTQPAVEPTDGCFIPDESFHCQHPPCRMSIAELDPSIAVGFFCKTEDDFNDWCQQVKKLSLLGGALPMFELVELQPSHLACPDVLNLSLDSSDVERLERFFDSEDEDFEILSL
T cell modulator: modulators of CD8 T cell-vesicle binding, primary screen, mouse 2C CD8+ T cells, flow cytometry | 2C CD8+ T cell-vesicle binding; hits give low values | response (vesicle binding), % at 7 µM | 330,000 tested, 0.068% active | AID 2052, 2009;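 active means response, share of CD8 T cells binding vesicles, and their 90th percentile fluorescence all below set limits, cut at about 80% in these data, passing the limit was not always enough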;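 further: values below 100% mean blocked vesicle binding to the CD8+ T cells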
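Material: murine 2C transgenic CD8+ T lymphocytes / Also added: QL9-peptide-loaded Drosophila micro-vesicles bearing Ld, ICAM-1 and B7-1 / Schedule: binding step 1.5 h, 37 °C, antibody labelling 20 min, ice / Signal: flow cytometry, PE anti-B7-1 (FL2) versus Alexa647 anti-CD8 (FL8), PFA-fixed / Evaluation: percent CD8+ FL2 mean versus row control / Benchmarks: naked versus QL9-loaded vesicles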
PKA-R2B act: activators of PKA-R2B holoenzyme, primary screen, biochemical, fluorescence polarization, Cy5-IP20, human. cAMP-dependent protein kinase catalytic subunit beta (Homo sapiens) + cAMP-dependent …. PKA-R2B holoenzyme dissociation; R2B truncated from residue 108, S112A mutant; 0% DMSO only, 100% 113 µM cGMP. activation, % at 11.4 µM. 340,000 tested, 0.079% active. AID 504700, 2011;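 active means activation above a cutoff set at the mean over all compounds plus 3 SD, cut at about 18% in these data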;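 further: higher means more holoenzyme dissociation and a rise in polarization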
HKDC1 act conf: HKDC1 hexokinase activators, confirmation, biochemical, single concentration; shares compounds with HKDC1 inh; recombinant HKDC1, G6PDH/diaphorase resazurin fluorescence; hits give low values; inhibition, % at 20 µM; 740 tested, 14% active;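 active means inhibition at or below a set negative limit, negative inhibition meaning the enzyme was activated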
Starred values were filed as active, the others as inactive; i = inactive; nt = no result given.

SMILES | PfGluPho inh | PKA-R1A activ | HKDC1 inh | ATG4B inhibitor | T cell modulator | PKA-R2B act | HKDC1 act conf
O=C(Cn1ccc(=O)[nH]c1=O)Nc1ccc(O)c([N+](=O)[O-])c1 | -1 | -4 | 2 | 4 | nt | 3 | nt
O=C(c1c[nH]c(C(=O)C(Cl)(Cl)Cl)c1)c1c(F)cccc1F | -1 | 1 | 38* | -2 | 347 | -4 | 14
Cc1onc(-c2ccccc2Cl)c1C(=O)N/N=C(\N)COc1ccc(Cl)cc1 | -37 | -8 | -39 | 4 | 358 | -8 | -32
Cc1ccc2oc(=O)c3cnn(CC(=O)N4CCc5ccccc5C4)c3c2c1 | -49 | 0 | -40 | 5 | 230 | -8 | -51*
CCC1CCc2sc(C(=O)OCC(=O)N(CCOC)c3c(N)n(Cc4ccccc4)c(=O)[nH]c3=O)cc2C1 (stereo not drawn) | -8 | 5 | 0 | -23 | 206 | 8 | nt
CCOC(=O)[C@H]1[C@H]2COc3ccc(Cl)cc3[C@@H]2N2C(=O)[C@@H](C)NC(=O)[C@@]12C | -5 | 2 | -5 | -6 | 494 | 4 | nt
CC1C/C(=C/c2ccncc2)C(=O)/C(=C/c2ccncc2)C1 (stereo not drawn) | 9 | 10 | 43* | 8 | 338 | -5 | -5
CCN1C(=O)[C@@H]2[C@H](C1=O)[C@@H]1C(=O)Nc3ccccc3C(=O)N1[C@@H]2c1cccc(Cl)c1 | -1 | 8 | -5 | -2 | 308 | 2 | nt
CCC1CCC(C(=O)NC(C(=O)NCCN2CCOCC2)C(C)C)CC1 (stereo not drawn) | 9 | 4 | -2 | -10 | 428 | 17 | nt
COc1ccc(CN2C(=O)c3cccnc3C2O)cc1 (stereo not drawn) | 14 | -1 | 41* | -2 | i | 4 | 36
O=C(O)c1c(C(=O)N2N=C3/C(=C/c4ccccc4)CCCC3C2c2ccccc2)cccc1[N+](=O)[O-] (stereo not drawn) | -8 | -9 | 3 | 3 | 273 | -6 | nt
COc1ccc(NC(=O)CCCNC(=O)c2ccc(Cl)cc2)cc1S(=O)(=O)N1CCCCC1 | -16 | 11 | -5 | -4 | nt | 2 | nt
Cn1ncc2c1NC(c1ccc(F)cc1)SCC2=O (stereo not drawn) | 22 | 2 | nt | nt | nt | 0 | nt
COc1cc2c(cc1OC)n(CC(=O)NC1CCCCCC1)n1c(C)cc(=O)nc21 | -8 | 4 | -1 | 5 | 113 | -8 | nt
O=C(Nc1ccc(N2CCCC2)c(Cl)c1)c1ccco1 | 6 | -11 | -4 | 3 | 416 | -10 | nt
COC1=CC(=O)C(OC)=C(OC)C1=O | 120* | -11 | 76* | -2 | nt | -1 | 72
CCN(CC(=O)NCc1cccs1)C(=O)c1ccc(N(C)S(=O)(=O)c2ccc(C)cc2)cc1 | 0 | -3 | -4 | -7 | nt | -11 | nt
CCOC(=O)N1CCN(C(=O)CS(=O)Cc2nc(-c3ccc(OC)c(OC)c3)oc2C)CC1 (stereo not drawn) | -8 | -10 | -4 | -1 | 200 | 1 | nt
COC(=O)c1cc(=O)n(Cc2ccc(OC)cc2)c(=NCc2ccc(OC)cc2)s1 | 5 | 5 | -43 | -10 | 178 | -2 | -16
Cc1ccc(Cc2c(-c3ccccc3)nc3ccc(Br)cn23)cc1 | 31 | -9 | nt | nt | nt | 8 | nt
N=C1/C(=C\c2coc3ccccc3c2=O)C(=O)N=C2SC(c3ccncc3)=NN12 | 8 | 0 | 45* | 11 | 204 | -5 | 32
Cn1cnc([N+](=O)[O-])c1Sc1ccc(Br)cc1 | -7 | -2 | -58 | 3 | 222 | -13 | -7
COc1ccc(OC)c(NC(=O)CCN2CCCCC2)c1 | 10 | 6 | 0 | -15 | 76* | 5 | nt
Oc1ccc2ccccc2c1C=NC1CCCCC1 | 24 | -11 | 35* | 11 | 460 | 9 | -8
NC(=O)CSc1nnc(-c2cccs2)n1Cc1ccco1 | 13 | 3 | -3 | -10 | 320 | 1 | nt
SMILES | PfGluPho inh | PKA-R1A activ | HKDC1 inh | ATG4B inhibitor | T cell modulator | PKA-R2B act | HKDC1 act conf
O=C(CCl)N1CCN2C(=O)c3ccccc3C12c1ccc(Cl)cc1 (stereo not drawn) | 17 | 7 | 32 | -8 | 300 | 0 | 8
COc1cc(OC)c(OC)cc1CCC(C)NCCC(c1ccccc1)c1ccccc1 (stereo not drawn) | 18 | 2 | 81* | 8 | 214 | 1 | -24
COC(CNC(=O)CN1CCN(Cc2ccccc2F)C1=O)OC | -5 | -6 | 2 | -2 | 150 | -3 | nt
CC(C)c1nc2oc3c(=O)[nH]cnc3c2c2c1COC(C)(C)C2 | 32 | -2 | 36* | -7 | 232 | -9 | 48
O=c1cc(O)c2sc(Nc3ccc(Cl)c(F)c3)nc2[nH]1 | 30 | -11 | 39* | 14 | 295 | -1 | -8
O=C1C(Cl)=C(NCc2cccnc2)C(=O)c2ccccc21 | -98 | -15 | -45 | -4 | 235 | 3 | -45*
Cc1c(N)cccc1Cl | 7 | 3 | -3 | 4 | nt | 1 | nt
COc1ccc(C(=O)Nc2nnc(S(=O)(=O)N3CCC(C)CC3)s2)cc1OC | -12 | 0 | -3 | -2 | 84 | 5 | nt
CC(=O)c1c(O)c2ccccc2n(Cc2ccccc2)c1=O | -2 | 2 | 0 | 6 | 58* | 4 | nt
S=C(NCCc1ccccc1)Nc1ccccn1 | 16 | 1 | -9 | -6 | 116 | -4 | nt
COc1ccc(S(=O)(=O)NCc2cc(=O)n(C)c(=O)n2C)cc1C | 5 | 8 | 5 | -5 | 178 | -3 | nt
Cc1nc2c(c(=O)c3ccccc3n2C)c(=O)n1-c1ccc(F)cc1 | 41 | 1 | 51* | -8 | 454 | -1 | 53
N#Cc1ccc(Oc2c(Cl)cncc2Cl)cc1 | 0 | 1 | -6 | 1 | 330 | 0 | nt
CCCc1nc2c(c(=O)c3ccccc3n2C)c(=O)n1-c1ccc(F)cc1 | 48 | 0 | 51* | 6 | 189 | 0 | 58
CCOC(=O)c1c(C)sc2c1N(C(=O)CCl)c1cc(Cl)ccc1S2 | 12 | 2 | 45* | 2 | 212 | -4 | 22
Cn1c(=O)c2[nH]c(=S)n(Cc3ccccc3)c2n(C)c1=O | 51 | -6 | -4 | 0 | nt | 1 | nt
Cc1cccc(N(CC(=O)N/N=C/c2ccc(C(=O)O)cc2)S(=O)(=O)c2ccccc2)c1C | 6 | nt | 2 | -13 | 315 | nt | nt
